Assay: Toxicity liver stage against HepG2, at 10uM
Type: cell-based
Parameters: test concentration 10 uM, cell line HepG2-A16-CD81EGFP
Details: human, HepG2-A16-CD81EGFP cells; read-out: INHIBITION
Procedure, shortened: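 Uninfected HepG2-A16-CD81EGFP cells, 3 × 10^3 per well, 1536-well, plated on prespotted compound at 10 μM final, parasite-free screening media added to match infected plates; puromycin 10 μM positive, DMSO 0.5% negative; run in parallel with 48 h PbLuc assay at 37 °C, 5% CO2; viability by CellTiter-Glo luminescence, normalized to controls.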

Row | SMILES | cytotoxicity at 10 µM
1 | Cc1ccc2c(c1)c(Sc1ccccc1)c(CC(=O)O)n2C | 3.56%
2 | CCc1nc(CNC(=O)C2CCC(=O)N(Cc3ccccc3F)C2)no1 (stereo not drawn) | -1.88%
3 | COc1ccc2[nH]cc(C(=O)CNc3nccs3)c2c1 | 4.32%
4 | CCC(NC(N)=O)c1ccccc1OCC(=O)N1CCCC1 (stereo not drawn) | -8.29%
5 | CCN1CC(COC(C)(C)C)Oc2ccncc2S1(=O)=O (stereo not drawn) | -3.43%
6 | COc1cc(C2CC(=O)Oc3cc(C)[nH]c(=O)c32)ccc1OCC(=O)O (stereo not drawn) | -4.23%
7 | Cc1ccc(C(=O)Nc2nnc(C(C)C)s2)c(-n2cnnn2)c1C | -0.649%
8 | COc1ccc(C(=O)Nc2ccc3ncn(C(C)C)c(=O)c3c2)cc1 | 4.04%
9 | CCc1cc(=O)[nH]c2nnc(SCC(=O)NC)n12 | -4.06%
10 | CNC(=O)Cn1nc(C(C)C)c2cnn(C(C)(C)C)c2c1=O | -7.67%
11 | CC(=O)Nc1ccc(CC(=O)N2CC(S(=O)(=O)C3CCCCC3)C2)cc1 | -12.8%
12 | COc1ccc(OC)c(Sc2ncccc2C(=O)N(C)CCC#N)c1 | 13.3%
13 | O=C(Cn1cc(-c2ccccc2)ncc1=O)Nc1nnc[nH]1 | 20.3%
14 | CCc1oc2ccc(NS(C)(=O)=O)cc2c1C(=O)OC | 6.8%
15 | CCn1nccc1CNC(=O)CCC1CCCC1 | 11.4%
16 | CCn1nc(C)c(NC(=O)C(C)C)c1C | 1.73%
17 | CCCN1CCN(c2nc(N)nc3c2nc(C)n3C)CC1 | -5.15%
18 | NC(=O)C1(Cc2ccccc2-c2cncnc2)CCCNC1 (stereo not drawn) | 3.35%
19 | Cc1cc(C(=O)N2CCC(O)(Cn3ccc4ccncc43)CC2)on1 | 7.55%
20 | O=C(Cn1cnc2cc3c(cc21)OCCCO3)NCCc1ccccc1 | 7.57%
21 | CNc1cncc(C2CCN(S(C)(=O)=O)CC2)n1 | 3.54%
22 | Cc1ccc(S(=O)(=O)N2CCC(c3n[nH]cc3C(=O)N(C)C)CC2)cc1 | -1.73%
23 | Cc1cnc(N2CCOC(C(=O)NCc3ccccc3)C2)s1 (stereo not drawn) | -2.84%

Row | SMILES | cytotoxicity at 10 µM
24 | CCc1ncc(CN2CCc3nc4sc(C)cc4c(=O)n3CC2)cn1 | -6.47%
25 | O=S(=O)(c1ccc(F)cc1)N1CCCCC1c1cc[nH]n1 (stereo not drawn) | -3.55%
26 | O=C(c1cccc(F)c1)N1CCOC(c2nc(-c3ncccn3)no2)C1 (stereo not drawn) | 5.3%
27 | COc1ccc(Br)cc1SCCCS(C)(=O)=O | 3.85%
28 | COc1ccc(C(C)NCc2ccnn2C)cc1Cn1cccn1 (stereo not drawn) | 7.57%
29 | Cn1cc(-c2noc(C3(C)CCOCC3)n2)cn1 | -5.65%
30 | CCOC(C)c1nccn1CCC(=O)Nc1cc(C)on1 (stereo not drawn) | 10.1%
31 | Cc1cnn(CCNCc2cc(=O)n3cc(Cl)ccc3n2)c1 | 0.217%
32 | CCN(C)c1ccc(CNC(=O)CCn2cc(C)cn2)cc1F | -9.51%
33 | CC(NC(=O)NC1CCN(Cc2ccncc2)CC1)c1cccc(F)c1 (stereo not drawn) | -12.5%
34 | O=C(c1ccn(-c2ccc(F)cc2)n1)N(CCO)Cc1cccnc1 | 17.5%
35 | CC(C)c1nc(CNc2ccc(N3CCC(CO)CC3)cn2)cs1 | -2.6%
36 | c1ccc(C2(NCC3CNc4ccnn4C3)CCC2)cc1 (stereo not drawn) | -5.34%
37 | O=C(CCCn1cccn1)N1CCCC(n2cncn2)C1 (stereo not drawn) | 6.61%
38 | COc1ccc(C(CC(=O)O)NC(=O)CCc2cccs2)cc1OC (stereo not drawn) | -6.33%
39 | Cc1nn(C)c(C)c1C1CCCN1CCOc1cccc(C#N)c1 (stereo not drawn) | -8.41%
40 | CC(C)C1CCCN1CC(=O)NCc1ccc(OCC(N)=O)cc1 (stereo not drawn) | 7.01%
41 | CC1CCC(NC(=O)CNC2(c3ccc(F)cc3)CCOCC2)CC1 (stereo not drawn) | 7.79%
42 | CCC(=O)N1CCCN(c2cncc(-n3nc(C)cc3C)n2)CC1 | -8.44%
43 | CCOC(=O)NC(=O)CSC(C)c1ccccc1F (stereo not drawn) | -15.1%
44 | CCc1ccc(CNC(=O)NC2CCCc3c2cnn3CCO)s1 (stereo not drawn) | -6.78%
45 | Cc1ccc(C(=O)NCc2ccc(N3CCNC(=O)C3)c(F)c2)cc1 | -3.31%
46 | NC(=O)C(CNC(=O)CCc1ccsc1)Cc1ccc(F)cc1 (stereo not drawn) | 21.2%

Row | SMILES | cytotoxicity at 10 µM
47 | CCn1ccnc1CN1CCN(Cc2cnc(C)cn2)CC1C (stereo not drawn) | -2.76%
48 | CNS(=O)(=O)c1ccc(CNC(=O)c2cc(C)no2)cc1 | 5.12%
49 | CC(NC(=O)NCCNc1cccc(F)c1C#N)c1cccs1 (stereo not drawn) | -1.31%
50 | COCC(NC(=O)c1ccoc1)c1ccc(C)o1 (stereo not drawn) | 3.6%
51 | CCC1c2ccccc2CCN1C(=O)c1ccc(OC)nn1 (stereo not drawn) | -12.8%
52 | OCCOc1cc(F)ccc1NCc1nc(-c2cccs2)no1 | -46.1%
53 | Cc1nc(CN(CCS(C)(=O)=O)C(C)(C)C)no1 | -1.86%
54 | O=C(NCCC1Cc2ccccc2C1)N1CCCC(O)C1 (stereo not drawn) | 22.2%
55 | CN(CC1CCCCC1)C(=O)c1cn(C)nc1-c1cccnc1 | 2.2%
56 | O=C(NCCCn1ccnc1)c1csc2c1CCCC2 | -2.96%
57 | COc1ccc(CCC(=O)Nc2ccncc2C)cc1 | 16.1%
58 | COCCNC(=O)C[C@@H]1COC[C@H]2CN(C(=O)COC)C[C@@H]12 | -96.5%
59 | COC[C@@]12CCO[C@@H]1CCN(C(=O)C1CCOCC1)C2 | -106%
60 | CCS(=O)(=O)N1CCC2(CCN(Cc3ccc(C)o3)C2)C1 (stereo not drawn) | -116%
61 | CC(=O)Nc1nc(C)c(S(=O)(=O)NCCc2cccnc2)s1 | -10.5%
62 | CC(C)[C@H]1CN(Cc2nccn2C)C[C@@H]1NC(=O)CCS(C)(=O)=O | -8.85%
63 | CCN(CCO)C[C@@H]1CN(c2cc(C(F)(F)F)cc(C)n2)C[C@@H]1CO | -1.7%
64 | Cc1c(C(=O)N2CCC3(CCCNC3=O)C2)sc2nc[nH]c(=O)c12 (stereo not drawn) | -10.7%
65 | COc1ccc2c(c1)OCC(CNC(=O)c1cnc(O)cn1)C2 (stereo not drawn) | -1.09%
66 | CN1CCN2CCN(Cc3cc(=O)n4c5c(cccc35)CCC4)CC2C1 (stereo not drawn) | 9.05%
67 | CCCN1CCC(N2CCOC(Cc3cccc(OC)c3)C2)CC1 (stereo not drawn) | 8.69%
68 | COC[C@]1(O)CCN(c2cc(C3CC3)ncn2)CC1(C)C | -1.53%
69 | COc1ccc(-n2cccn2)c(CN2CCC3(CCCNC3)C2)c1 (stereo not drawn) | -1.09%

Row | SMILES | cytotoxicity at 10 µM
70 | Cc1ccc(C(=O)N2CCC3(CC2)c2ccccc2[C@@H](N)[C@@H]3O)c(=O)[nH]1 | -2.72%
71 | CCCN1CCN(C(=O)c2cccc3cccnc23)[C@H]2CS(=O)(=O)C[C@H]21 | 4.36%
72 | CC(C)n1cnnc1Cn1ccc2ncccc2c1=O | 0.86%
73 | O=C(NCC(O)c1cccc(O)c1)C1CCN(C2CCCCC2)CC1 (stereo not drawn) | 7.16%
74 | c1ccc2c(c1)CC(Cc1cc(N3CCCC3)cnn1)CO2 (stereo not drawn) | -6.03%
75 | O=C(c1cn2cc(Cl)ccc2n1)N1CCC(CCn2cccn2)CC1 | -10.2%
76 | Cc1noc(C)c1C1CCCN1C(=O)c1cn2ccsc2n1 (stereo not drawn) | 12.3%
77 | O=C(c1cc(Cn2ccc3ccccc32)[nH]n1)N1CCCCC1CO (stereo not drawn) | 6.03%
78 | CC[C@@]1(O)CCN(C(=O)c2ccoc2)C[C@H]1O | 4.63%
79 | COCCN(Cc1cccc(OCCO)c1)Cc1ccccc1F | -9.53%
80 | CC1=C(C(=O)N2CCCC(Cn3cc(CO)nn3)C2)OCCO1 (stereo not drawn) | 0.92%
81 | COCCCN(Cc1cnc(-c2cccs2)nc1)C1CCN(C)CC1 | -3.85%
82 | CN(Cc1n[nH]c(=O)n1CCc1ccccc1F)S(C)(=O)=O | -1.78%
83 | CCC1CN(C(=O)c2cncc(C)c2)CCC(=O)N1Cc1ccccc1 (stereo not drawn) | 9.33%
84 | CC(NC(=O)Cc1cc2c(cc1Cl)OCCO2)c1ccncn1 (stereo not drawn) | -6.29%
85 | CC(C)c1cc(N2CCC[C@H](N)C2)n2nccc2n1 | -5.42%
86 | COc1ccccc1N1CCC(N2CCOC(C(F)(F)F)C2)CC1 (stereo not drawn) | -1.45%
87 | CCn1cc(CN2CCC(c3ccncc3)CC2)cc1C#N | -5.38%
88 | CCN(CC)C(=O)[C@@H]1C[C@H](NC(=O)c2cccn2C(C)C)CN1C | 7.57%
89 | CCCOCC1CCN(C(=O)Cn2cccc(OC)c2=O)C1 (stereo not drawn) | 5.88%
90 | COCCn1cncc1Cn1ncc2ccccc2c1=O | 1.77%
91 | O=C(N[C@@H]1CCN(Cc2cccc3nonc23)C[C@H]1O)c1cccnc1 | -2.3%
92 | Cn1ccc2cc(C(=O)N3CCOCC3)ccc21 | 1.91%

Row | SMILES | cytotoxicity at 10 µM
93 | Cc1cc(-c2nnc(SCC(=O)O)n2C(C)c2ccccc2)nn1C (stereo not drawn) | -1.1%
94 | CCOC(=O)N1CC(C)=C(C)CN1C(=O)Nc1ccc(Cl)c(Cl)c1 | -0.113%
95 | Cc1ncncc1C(=O)NCCn1nc2ccccn2c1=O | -6.89%
96 | COc1cccc(-n2nnc(C(=O)N3CCC(C(N)=O)CC3)c2C)c1 | -6.66%
97 | O=C(c1ccc(N2CCOCC2)nc1)N1CCCC(n2ccnc2)C1 (stereo not drawn) | -18.2%
98 | COc1cccc(COCC(=O)N2CCCC(n3cccn3)C2)c1 (stereo not drawn) | -0.363%
99 | CCn1cnnc1C1CCN(C(=O)c2cccc3c2ccn3C)CC1 | -8%
100 | Cn1cnc2c1CCN(Cc1csc(-c3ccsc3)n1)C2 | -8.78%
101 | O=C(Nc1cccc2c1CCCC2)C1CCCN1c1nccs1 (stereo not drawn) | -4.15%
102 | COCCOc1ncccc1C(=O)Nc1ccc(-n2cncn2)c(F)c1 | -0.138%
103 | CCn1cc(NC(=O)NCC(C)O)cn1 (stereo not drawn) | -4.84%
104 | Cc1nccn1CC1CCCN1S(=O)(=O)Cc1ccccc1F (stereo not drawn) | -3.33%
105 | Cc1ccc2cc(C(=O)NCCn3nc4ccccn4c3=O)[nH]c2c1 | 2.95%
106 | CN(C)C(=O)c1sc2ncccc2c1C1CNCCO1 (stereo not drawn) | 2.35%
107 | Cc1ccc(CN2CC[C@H]3[C@H](CO[C@H]3CN(C)C)C2)o1 | -129%
108 | Cc1nn(CCO)c(C)c1CNC1CCOc2ccccc21 (stereo not drawn) | 14.4%
109 | CN(C)CCN1C(=O)CCC12CCN(C(=O)c1cccnc1)CC2 | 6.41%
110 | O=C1COC2(COCCN(Cc3ccsc3)C2)CN1c1ccc(F)cc1 (stereo not drawn) | 2.83%
111 | COCC1CC2(CCN(CC3CC3)CC2)CN1Cc1ccccn1 (stereo not drawn) | -97.4%
112 | CSc1ccc(-c2cc(CN)nc3ccnn23)cc1 | -7.5%
113 | CCc1noc(CN2C[C@@H]3CC[C@H]2CN(C2Cc4ccccc4C2)C3)n1 | -0.268%

— ChEMBL document CHEMBL4513216, “Probing the Open Global Health Chemical Diversity Library for Multistage-Active Starting Points for Next-Generation Antimalarials” (ACS Infect Dis, 2020)
